In ChEMBL document CHEMBL2346529, “The human Aurora kinase inhibitor danusertib is a lead compound for anti-trypanosomal drug discovery via target repurposing” (Eur J Med Chem, 2013):
Activity calls are given as the source filed them. No cut-off for these calls is given here.

What was measured:
[1] = Selectivity ratio of EC50 for human MOLT4 cells to EC50 for bloodstream form of Trypanosoma brucei rhodesiense YTat1.1; format: ADME, cell-based, MOLT-4; settings: read-out: Ratio EC50
In short: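 Ratio of MOLT-4 EC50 to YTat1.1 EC50. MOLT-4 cells were grown in RPMI 1640 with 20% FBS, seeded at 5×10^4 cells/mL and grown 24 h before compound was added. Treatment used 8 triplicate concentrations between 50 nM and 30 μM for 4 days, followed by a 3 h CellTiter-Blue read at 37°C. The parasite EC50 came from a 48 h CellTiter-Blue dose-response (50 nM–8 μM).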

[2] = system: Trypanosoma brucei rhodesiense; test: Antitrypanosomal activity against bloodstream form of Trypanosoma brucei rhodesiense YTat1.1 assessed as inhibition of growth in log phase after 48 hrs by Cell Titer Blue end-point assay; format: functional, organism-based; settings: YTat1.1, 48 h
In short: (§1)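 Dose-response: at least 8 final concentrations (50 nM–8 μM, 0.2% DMSO), each in triplicate, on log-phase bloodstream-form cells at 1×10^5 cells/mL. Incubation was 48 h at 37°C, 5% CO2, followed by a 3 h CellTiter-Blue fluorescence read with background subtracted. EC50 was derived from inhibition curves. YTat1.1 was culture-adapted from rat blood in HMI-9 with FBS and Serum Plus; its data come from 2–3 independent experiments. 90-13 was grown in HMI-9 with G418 and hygromycin B.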

[3] = system: MOLT-4; test: Cytotoxicity against human MOLT4 cells assessed as inhibition of cell growth after 4 days by Cell Titer Blue end-point assay; format: cell-based; settings: MOLT-4, 96 h
In short: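 MOLT-4 cells in RPMI 1640 with 20% FBS were seeded at 5×10^4 cells/mL and grown 24 h before inhibitor was added. There were 8 concentrations in triplicate, spanning 50 nM to 30 μM final. Treatment lasted 4 days, then CTB was added for 3 h at 37°C. Fluorescence was read at 560Ex/590Em, with cell-free background subtracted and DMSO-only wells taken as 100%. EC50 was fitted from inhibition curves.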

[4] = system: Trypanosoma brucei brucei; test: Antitrypanosomal activity against bloodstream form of Trypanosoma brucei brucei Lister 427 90-13 assessed as inhibition of growth in log phase at 1 uM after 48 hrs by Cell Titer Blue end-point assay; format: functional; settings: Lister 427 90-13, 48 h
In short: (§2)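 Log-phase bloodstream-form cells were seeded at 1×10^5 cells/mL and exposed to compound at a single concentration (0.2% DMSO) for 48 h (4 doublings). AnTat1.1A cells were grown in HMI-9 with 10% FBS and 10% Serum Plus. 90-13 cells were grown in HMI-9 with G418 (2.5 μg/mL) and hygromycin B (5 μg/mL). Cells were pelleted and incubated 3 h at 37°C with CellTiter-Blue. Fluorescence was read at 560/590 nm, background-subtracted and normalized to DMSO controls.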

[5] = system: Trypanosoma brucei brucei; test: Antitrypanosomal activity against bloodstream form of Trypanosoma brucei brucei AnTat1.1A assessed as inhibition of growth in log phase at 10 uM after 48 hrs by Cell Titer Blue end-point assay; format: functional; in short: as §2
[6] = system: Trypanosoma brucei brucei; test: Antitrypanosomal activity against bloodstream form of Trypanosoma brucei brucei Lister 427 90-13 assessed as inhibition of growth in log phase after 48 hrs by Cell Titer Blue end-point assay; format: functional, organism-based; settings: Lister 427 90-13, 48 h; in short: as §1
[7] = system: Trypanosoma brucei brucei; test: Antitrypanosomal activity against bloodstream form of Trypanosoma brucei brucei Lister 427 90-13 assessed as inhibition of growth in log phase at 10 uM after 48 hrs by Cell Titer Blue end-point assay; format: functional; settings: Lister 427 90-13, 48 h; in short: as §2
[8] = system: Trypanosoma brucei brucei; test: Antitrypanosomal activity against bloodstream form of Trypanosoma brucei brucei AnTat1.1A assessed as inhibition of growth in log phase at 1 uM after 48 hrs by Cell Titer Blue end-point assay; format: functional; in short: as §2
[9] = system: Trypanosoma brucei brucei; test: Antitrypanosomal activity against bloodstream form of Trypanosoma brucei brucei assessed as inhibition of growth in log phase at 1 uM after 48 hrs by Cell Titer Blue end-point assay; settings: read-out: GI
[10] = Selectivity ratio of EC50 for human MOLT4 cells to EC50 for bloodstream form of Trypanosoma brucei brucei Lister 427 90-13; format: ADME, cell-based, MOLT-4; settings: read-out: Ratio EC50
In short: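 The ratio is MOLT-4 EC50 over T. b. brucei 90-13 EC50. BF 90-13 cells in HMI-9 with G418 and hygromycin B were seeded at 1×10^5 cells/mL and exposed 48 h to 8 concentrations (50 nM–8 μM final, 0.2% DMSO) in triplicate. MOLT-4 cells were treated 4 days. Both were read by CTB fluorescence, with EC50 fitted from inhibition curves.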

[11] = system: Trypanosoma brucei; test: Inhibition of NH3-AU1 epitope-tagged recombinant Trypanosoma brucei AUK1 expressed in procyclic form trypanosome AnTat1.1 assessed as decrease in myelin basic protein phosphorylation at 500 nM preincubated for 5 mins by pull down assay in presence of [gamma-32P]ATP
In short: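 AU1-tagged TbAUK1 came from procyclic AnTat1.1 cells pretreated with 16 μM MG132 for 3 h. Lysate was pre-cleared and immunoprecipitated overnight at 4°C on AU1 beads. Bead kinase was mixed with 160 μg myelin basic protein in Hepes/KCl/NaF/MgCl2/DTT buffer, pH 7.4, with drug preincubated 5 min. Reactions were started with 8 μM ATP plus [γ-32P]ATP and run 30 min at 30°C. Products were read by SDS-PAGE autoradiography.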

| SMILES | selectivity ratio [1] | EC50 [2] | EC50 [3] | inhibition at 1 µM [4] | inhibition at 10 µM [5] | EC50 [6] | inhibition at 10 µM [7] | inhibition at 1 µM [8] | inhibition of growth at 1 µM [9] | selectivity ratio [10] | inhibition [11] |
| --- | --- | --- | --- | --- | --- | --- | --- | --- | --- | --- | --- |
| Cc1cc(C)cc(CC(=O)N2Cc3[nH]nc(NC(=O)c4ccc(N5CCN(C)CC5)cc4)c3C2)c1 | 4.3 | 1.04 µM | 4.46 µM | 26% | 99% | 2.56 µM | 100% | 85% | > 60% | – | – |
| CN1CCN(c2ccc(C(=O)Nc3n[nH]c4c3CN(C(=O)Cc3c(F)ccc(F)c3F)C4)cc2)CC1 | 6.9 | 0.32 µM | 2.22 µM | 14% | 98% | – | 77% | 52% | > 60% | – | – |
| Cc1nc(CC(=O)N2Cc3[nH]nc(NC(=O)c4ccc(N5CCN(C)CC5)cc4)c3C2)cs1 | – | – | – | 8% | 53% | – | 14% | 23% | – | – | – |
| CC(C)C(C(=O)N1Cc2[nH]nc(NC(=O)c3ccc(N4CCN(C)CC4)cc3)c2C1)c1ccccc1 (racemic) | 6.3 | 0.4 µM | – | 62% | 99% | 0.67 µM | 100% | 99% | > 60% | – | – |
| CN1CCN(c2ccc(C(=O)Nc3n[nH]c4c3CN(C(=O)CC3CC(=O)c5ccccc53)C4)cc2)CC1 (racemic) | – | – | – | 27% | 79% | – | 35% | 34% | – | – | – |
| CN1CCN(c2ccc(C(=O)Nc3n[nH]c4c3CN(C(=O)Cc3cccc(Cl)c3)C4)cc2)CC1 | 6.9 | 0.58 µM | 4 µM | 33% | 98% | 0.85 µM | 98% | 35% | > 60% | – | – |
| COC(C(=O)N1Cc2[nH]nc(NC(=O)c3ccc(N4CCN(C)CC4)cc3)c2C1)c1ccccc1 (racemic) | 6.8 | 0.61 µM | 4.13 µM | 15% | 97% | – | 25% | 77% | > 60% | – | – |
| CCc1cccc(CC)c1NC(=O)N1Cc2n[nH]c(NC(=O)c3ccc(N4CCN(C)CC4)cc3)c2C1 [PHA-680632] | 0.18 | – | – | – | – | – | – | – | – | 0.06 | – |
| CCS(=O)(=O)Nc1ccc2c(c1)/C(=C(/Nc1ccc(CN3CCCCC3)cc1)c1ccccc1)C(=O)N2 | – | – | – | – | – | – | – | – | – | – | Active |
| CN1CCN(c2ccc(C(=O)Nc3n[nH]c4c3CN(C(=O)Cc3cc(F)cc(F)c3)C4)cc2)CC1 | 0.7 | 0.91 µM | 0.63 µM | 37% | 98% | 0.59 µM | 99% | 98% | > 60% | – | – |
| CN1CCN(c2ccc(C(=O)Nc3n[nH]c4c3CN(C(=O)c3ccccc3)C4)cc2)CC1 | – | – | 0.54 µM | – | – | 11.1 µM | – | – | – | 0.05 | inactive |
| CO[C@@H](C(=O)N1Cc2n[nH]c(NC(=O)c3ccc(N4CCN(C)CC4)cc3)c2C1)c1ccccc1 [DANUSERTIB] | 1 | – | – | – | – | – | – | – | – | 0.25 | – |
| Cc1ccc(C(C)C(=O)N2Cc3[nH]nc(NC(=O)c4ccc(N5CCN(C)CC5)cc4)c3C2)cc1 (racemic) | 6.4 | 0.86 µM | 5.48 µM | 19% | 100% | – | 100% | 19% | > 60% | – | – |
| CN1CCN(c2ccc(C(=O)Nc3n[nH]c4c3CN(C(=O)Cc3ccc(F)c(F)c3)C4)cc2)CC1 | – | – | – | 29% | 98% | – | 53% | 18% | – | – | – |
| CN1CCN(c2ccc(C(=O)Nc3n[nH]c4c3CN(C(=O)Cc3c(F)cc(F)cc3F)C4)cc2)CC1 | – | – | – | 41% | 100% | – | 72% | 23% | – | – | – |
| CO[C@@H](C(=O)N1Cc2[nH]nc(NC(=O)c3ccc(N4CCN(C)CC4)cc3)c2C1)c1ccccc1 [DANUSERTIB] | – | 0.15 µM | – | – | – | 0.6 µM | – | – | – | – | Active |
| CCc1cccc(CC)c1NC(=O)N1Cc2[nH]nc(NC(=O)c3ccc(N4CCN(C)CC4)cc3)c2C1 [PHA-680632] | – | 1.25 µM | 0.22 µM | – | – | 4 µM | – | – | – | – | Active |
| Cc1ccc(S(=O)(=O)N2Cc3[nH]nc(NC(=O)c4ccc(N5CCN(C)CC5)cc4)c3C2)cc1 | – | – | 0.94 µM | – | – | 5.7 µM | – | – | – | 0.16 | Active |
| Cc1[nH]c2ccccc2c1CC(=O)N1Cc2[nH]nc(NC(=O)c3ccc(N4CCN(C)CC4)cc3)c2C1 | 1 | 1.2 µM | – | 34% | 98% | – | 63% | 62% | > 60% | – | – |
| CN1CCN(c2ccc(C(=O)Nc3n[nH]c4c3CN(C(=O)Cc3ccc(F)cc3F)C4)cc2)CC1 | – | – | – | 40% | 98% | – | 62% | 6% | – | – | – |
| Cc1ccc(C)c(CC(=O)N2Cc3[nH]nc(NC(=O)c4ccc(N5CCN(C)CC5)cc4)c3C2)c1 | 2.2 | 1.2 µM | 2.65 µM | 18% | 99% | – | 100% | 34% | > 60% | – | – |
| CN1CCN(c2ccc(C(=O)Nc3n[nH]c4c3CN(C(=O)Cc3cccc5ccccc35)C4)cc2)CC1 | 23 | 0.61 µM | 14.2 µM | 26% | 98% | – | 100% | 82% | > 60% | – | – |
| Cc1nc(C)c(CC(=O)N2Cc3[nH]nc(NC(=O)c4ccc(N5CCN(C)CC5)cc4)c3C2)s1 | – | – | – | 6% | 35% | – | 12% | 13% | – | – | – |
| CN1CCN(c2ccc(C(=O)Nc3n[nH]c4c3CN(C(=O)Cc3cc(F)cc(F)c3F)C4)cc2)CC1 | 1.2 | 2 µM | 2.31 µM | 26% | 99% | – | 94% | 44% | > 60% | – | – |
| CN1CCN(c2ccc(C(=O)Nc3n[nH]c4c3CN(C(=O)Nc3ccccc3)C4)cc2)CC1 | – | – | 3.55 µM | – | – | 6.1 µM | – | – | – | 0.58 | Active |
| CN1CCN(c2ccc(C(=O)Nc3n[nH]c4c3CN(C(=O)Cc3cc(F)ccc3F)C4)cc2)CC1 | – | – | – | 37% | 98% | – | 97% | 6% | – | – | – |
| CN1CCN(c2ccc(C(=O)Nc3n[nH]c4c3CN(C(=O)Cc3c(F)cccc3F)C4)cc2)CC1 | – | – | – | 32% | 97% | – | 66% | 20% | – | – | – |
